19 molecules from ChEMBL document CHEMBL1153525, “Adenosine A2A receptor-antagonist/dopamine D2 receptor-agonist bivalent ligands as pharmacological tools to detect A2A-D2 receptor heteromers” (J Med Chem, 2009) can be followed below.

Experiment [1] is described as follows: Displacement of [3H]ZM241385 from A2aR dimer in lamb striatum membrane assessed as high affinity macroscopic equilibrium dissociation constant by scintillation counting. In kind it is cell membranes, Ovis aries. In a few lines:
(§1)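 Lamb striatal membranes (0.3-0.5 mg protein/mL) were incubated 2 h at 25 °C in 50 mM Tris-HCl pH 7.4 with 10 mM MgCl2 and 2 U/mL ADA. Radioligand was 2.1 nM [3H]ZM241385 (A2AR) or 0.9 nM [3H]YM09151-2 (D2R), against 11 competitor concentrations from 0.1 nM to 50 μM in triplicate. Nonspecific binding used 50 μM unlabeled radioligand. After GF/C filtration, counts were fitted to a two-state dimer model for KDB1 and KDB2; three experiments.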
For orientation: Displacement assays read how much labelled ligand stays bound in the presence of the test substance.

Experiment [2] concerns the target Adenosine A2A receptor (Homo sapiens) (UniProt P29274). Kind of experiment: Displacement of [3H]ZM241385 from human A2AR expressed in mouse Ltk cells at 1 uM by scintillation counting relative to control.
Target sequence in this assay (P29274 whole entry, looked up, canonical isoform): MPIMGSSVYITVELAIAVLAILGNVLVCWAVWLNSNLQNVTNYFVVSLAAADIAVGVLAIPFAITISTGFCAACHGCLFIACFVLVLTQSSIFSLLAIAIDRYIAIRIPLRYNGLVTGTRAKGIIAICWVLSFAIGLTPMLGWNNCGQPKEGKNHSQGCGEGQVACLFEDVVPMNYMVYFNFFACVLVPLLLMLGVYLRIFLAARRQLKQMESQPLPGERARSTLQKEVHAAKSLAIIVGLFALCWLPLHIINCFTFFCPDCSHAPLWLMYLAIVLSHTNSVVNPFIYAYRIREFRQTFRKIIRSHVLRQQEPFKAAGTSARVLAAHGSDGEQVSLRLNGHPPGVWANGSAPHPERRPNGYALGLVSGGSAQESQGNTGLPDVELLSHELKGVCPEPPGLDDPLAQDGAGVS
Experiment [3] has the same target. As to the kind of experiment: Displacement of [3H]ZM241385 from human A2aR expressed in mouse Ltk cells at 1 uM by scintillation counting relative to control. In kind it is cell-based. In a few lines:
(§2)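 Mouse Ltk fibroblasts were transiently transfected with human A2AR, human D2R (long isoform) or both, and membranes were prepared 48 h later. Membranes were incubated 2 h at 25 °C in 50 mM Tris-HCl pH 7.4 with 10 mM MgCl2 and 2 U/mL ADA, plus 2.1 nM [3H]ZM241385 or 1.9 nM [3H]YM09151-2 and 1 μM test compound. Bound ligand was counted after filtration and expressed as % of specific binding without displacer; three independent experiments.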
Target sequence in this assay (P29274 whole entry, canonical isoform): as the sequence (P29274 whole entry, looked up, canonical isoform) above

The subject of experiment [4] is Dopamine D2 receptor (Homo sapiens). As to the kind of experiment: Displacement of [3H]YM09151-2 from human A2aR/D2R (long isoform) heteromer expressed in mouse Ltk cells by scintillation counting.
For experiment [5], the target named is Adenosine A2A receptor (Homo sapiens) (UniProt P29274). Kind of experiment: Displacement of [3H]ZM241385 from human A2aR/D2R (long isoform) coexpressed in mouse Ltk cells by scintillation counting. In kind it is cell-based. An outline of the steps: as §2
Target sequence in this assay (P29274 whole entry, canonical isoform): as the sequence (P29274 whole entry, looked up, canonical isoform) above
Experiment [6] shares this target. As to the kind of experiment: Displacement of [3H]ZM241385 from human A2aR/D2R (long isoform) heteromer expressed in mouse Ltk cells by scintillation counting. In kind it is cell-based. An outline of the steps:
as §2
Target sequence in this assay (P29274 whole entry, canonical isoform): as the sequence (P29274 whole entry, looked up, canonical isoform) above

The nature of experiment [7]: Displacement of [3H]YM09151-2 from D2R (long isoform) dimer in lamb striatum membrane low affinity macroscopic equilibrium dissociation constant by scintillation counting. In kind it is cell membranes, Ovis aries. In a few lines: as §1
Experiment [8] is described as follows: Displacement of [3H]YM09151-2 from D2R (long isoform) dimer in lamb striatum membrane high affinity macroscopic equilibrium dissociation constant by scintillation counting. In kind it is cell membranes, Ovis aries. In a few lines:
as §1

The target in experiment [9] is D(2) dopamine receptor (Homo sapiens) (UniProt P14416). As to the kind of experiment: Displacement of [3H]YM09151-2 from human D2R expressed in mouse Ltk cells by scintillation counting relative to control. In kind it is cell-based. In a few lines:
as §2

In experiment [10] the target is Adenosine A2A receptor (Homo sapiens) (UniProt P29274). Kind of experiment: Displacement of [3H]ZM241385 from human A2aR expressed in mouse Ltk cells by scintillation counting relative to control. In kind it is cell-based. An outline of the steps: as §2
Target sequence in this assay (P29274 whole entry, canonical isoform): as the sequence (P29274 whole entry, looked up, canonical isoform) above

The structures appear in SMILES notation. Activity calls are given as the source filed them. The rule behind the calls is not given here.

D(2) dopamine receptor (Homo sapiens), sequence (P14416 whole entry): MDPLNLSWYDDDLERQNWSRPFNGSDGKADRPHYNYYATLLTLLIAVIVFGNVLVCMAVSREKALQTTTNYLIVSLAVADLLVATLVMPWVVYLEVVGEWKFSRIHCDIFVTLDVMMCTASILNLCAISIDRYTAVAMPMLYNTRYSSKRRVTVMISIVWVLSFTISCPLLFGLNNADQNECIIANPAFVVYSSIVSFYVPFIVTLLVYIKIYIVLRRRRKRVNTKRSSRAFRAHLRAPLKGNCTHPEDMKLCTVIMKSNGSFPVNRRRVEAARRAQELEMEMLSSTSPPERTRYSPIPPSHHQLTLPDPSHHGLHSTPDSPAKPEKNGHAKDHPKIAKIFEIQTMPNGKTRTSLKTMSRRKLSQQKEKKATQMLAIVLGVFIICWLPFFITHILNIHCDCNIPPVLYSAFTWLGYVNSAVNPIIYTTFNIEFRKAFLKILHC

Regarding `CCCn1c(=O)c2[nH]c(-c3ccc(OCC(=O)NCCCCC(N)C(=O)NCCCCC(NC(C)=O)C(=O)NCCOCCOCCNC(=O)CCC(=O)NCCOCCOCCNC(=O)CCC(=O)NCCOCCOCCNC(=O)CCC(=O)NC(CCCCNC(C)=O)C(N)=O)cc3)nc2n(CCC)c1=O` (stereo not given), in experiment [1], the Ki worked out at 364 nM. The result in [2] and in experiment [3] was Active.

As to `CCCN(CCc1ccc(NC(=O)CCC(N)C(=O)NCCCCC(NC(=O)CCC(=O)NCCOCCOCCNC(=O)CCC(=O)NCCOCCOCCNC(=O)CCC(=O)NCCOCCOCCNC(=O)CCC(=O)NCCOCCOCCNC(=O)CCC(=O)NCCOCCOCCNC(=O)CCC(=O)NCCOCCOCCNC(=O)C(CCCCNC(=O)C(N)CCCCNC(=O)COc2ccc(-c3nc4c([nH]3)c(=O)n(CCC)c(=O)n4CCC)cc2)NC(C)=O)C(N)=O)cc1)C1CCc2c(O)cccc2C1` (stereo not given), the outcome in experiment [4], in [5] and in [6] was Active.

On to `CCCN(CCc1ccc(NC(=O)CCC(N)C(=O)NCCCCC(NC(=O)CCC(=O)NCCOCCOCCNC(=O)CCC(=O)NCCOCCOCCNC(=O)C(CCCCNC(C)=O)NC(C)=O)C(N)=O)cc1)C1CCc2c(O)cccc2C1` (stereo not given), for which the outcome in experiment [4] was Active. Also, the Ki worked out at 12000 nM in experiment [7] and 11 nM in [8].

Regarding `CCCN(CCc1ccc(NC(=O)CCC(N)C(=O)NCCCCC(NC(=O)CCC(=O)NCCOCCOCCNC(=O)CCC(=O)NCCOCCOCCNC(=O)CCC(=O)NCCOCCOCCNC(=O)CCC(=O)NCCOCCOCCNC(=O)CCC(=O)NCCOCCOCCNC(=O)C(CCCCNC(C)=O)NC(C)=O)C(N)=O)cc1)C1CCc2c(O)cccc2C1` (stereo not given), in experiment [4], the outcome was Active.

On to `CCCN(CCc1ccc(NC(=O)CCC(N)C(=O)NCCCCC(NC(=O)CCC(=O)NCCOCCOCCNC(=O)CCC(=O)NCCOCCOCCNC(=O)CCC(=O)NCCOCCOCCNC(=O)CCC(=O)NCCOCCOCCNC(=O)CCC(=O)NCCOCCOCCNC(=O)CCC(=O)NCCOCCOCCNC(=O)C(CCCCNC(C)=O)NC(C)=O)C(N)=O)cc1)C1CCc2c(O)cccc2C1` (stereo not given), for which the outcome in experiment [4] was Active.

As to `CCCN(CCc1ccc(NC(=O)CCC(N)C(=O)NCCCCC(NC(=O)CCC(=O)NCCOCCOCCNC(=O)CCC(=O)NCCOCCOCCNC(=O)CCC(=O)NCCOCCOCCNC(=O)CCC(=O)NCCOCCOCCNC(=O)C(CCCCNC(=O)C(N)CCCCNC(=O)COc2ccc(-c3nc4c([nH]3)c(=O)n(CCC)c(=O)n4CCC)cc2)NC(C)=O)C(N)=O)cc1)C1CCc2c(O)cccc2C1` (stereo not given), the outcome in [4], in experiment [5] and in [6] was Active.

`CCCn1c(=O)c2[nH]c(-c3ccc(OCC(=O)NCCCCC(N)C(=O)NCCCCC(NC(C)=O)C(=O)NCCOCCOCCNC(=O)CCC(=O)NCCOCCOCCNC(=O)CCC(=O)NCCOCCOCCNC(=O)CCC(=O)NCCOCCOCCNC(=O)CCC(=O)NCCOCCOCCNC(=O)CCC(=O)NCCOCCOCCNC(=O)CCC(=O)NCCOCCOCCNC(=O)CCC(=O)NC(CCCCNC(C)=O)C(N)=O)cc3)nc2n(CCC)c1=O` (stereo not given) yielded an Activity in experiment [6] of 17%.

With `CCCN(CCc1ccc(NC(=O)CCC(N)C(=O)NCCCCC(NC(=O)CCC(=O)NCCOCCOCCNC(=O)CCC(=O)NCCOCCOCCNC(=O)C(CCCCNC(=O)C(N)CCCCNC(=O)COc2ccc(-c3nc4c([nH]3)c(=O)n(CCC)c(=O)n4CCC)cc2)NC(C)=O)C(N)=O)cc1)C1CCc2c(O)cccc2C1` (stereo not given), the outcome in experiment [4], in experiment [5] and in experiment [6] was Active. The Ki in [1] came out at 80 nM; in experiment [7], 1400 nM; in experiment [8], 1.1 nM.

Consider `CCCN(CCc1ccc(NC(=O)CCC(N)C(=O)NCCCCC(NC(=O)CCC(=O)NCCOCCOCCNC(=O)CCC(=O)NCCOCCOCCNC(=O)CCC(=O)NCCOCCOCCNC(=O)C(CCCCNC(C)=O)NC(C)=O)C(N)=O)cc1)C1CCc2c(O)cccc2C1` (stereo not given), for which the result in experiment [9] and in [10] was inactive. Further, the result in [4], in [2] and in [3] was Active. Besides, the Ki stood at 9000 nM in experiment [7] and 13 nM in [8].

Turning to `CCCN(CCc1ccc(NC(=O)CCC(N)C(=O)NCCCCC(NC(=O)CCC(=O)NCCOCCOCCNC(=O)C(CCCCNC(C)=O)NC(C)=O)C(N)=O)cc1)C1CCc2c(O)cccc2C1` (stereo not given), the result in experiment [9] and in [10] was inactive. Moreover, the outcome in experiment [4], in [2] and in [3] was Active. Besides, the results for the inhibition constant Ki in [7] and in [8] were 15000 nM and 11 nM, respectively.

Regarding `CCCn1c(=O)c2[nH]c(-c3ccc(OCC(=O)NCCCCC(N)C(=O)NCCCCC(NC(C)=O)C(=O)NC(CCCCNC(C)=O)C(N)=O)cc3)nc2n(CCC)c1=O` (stereo not given), the Activity in experiment [6] was determined as 58%. Further, in [1], the Ki was found to be 160 nM.

Regarding `CCCN(CCc1ccc(NC(=O)CCC(N)C(=O)NCCCCC(NC(=O)CCC(=O)NCCOCCOCCNC(=O)CCC(=O)NCCOCCOCCNC(=O)CCC(=O)NCCOCCOCCNC(=O)CCC(=O)NCCOCCOCCNC(=O)CCC(=O)NCCOCCOCCNC(=O)C(CCCCNC(=O)C(N)CCCCNC(=O)COc2ccc(-c3nc4c([nH]3)c(=O)n(CCC)c(=O)n4CCC)cc2)NC(C)=O)C(N)=O)cc1)C1CCc2c(O)cccc2C1` (stereo not given), the outcome in [4], in experiment [5] and in experiment [6] was Active.

Turning to `CCCN(CCc1ccc(NC(=O)CCC(N)C(=O)NCCCCC(NC(=O)C(CCCCNC(=O)C(N)CCCCNC(=O)COc2ccc(-c3nc4c([nH]3)c(=O)n(CCC)c(=O)n4CCC)cc2)NC(C)=O)C(N)=O)cc1)C1CCc2c(O)cccc2C1` (stereo not given), the outcome in experiment [4], in experiment [5] and in [6] was Active. The Ki is 55 nM in experiment [1], 9000 nM in experiment [7] and 1 nM in experiment [8].

`CCCN(CCc1ccc(NC(=O)CCC(N)C(=O)NCCCCC(NC(=O)CCC(=O)NCCOCCOCCNC(=O)CCC(=O)NCCOCCOCCNC(=O)CCC(=O)NCCOCCOCCNC(=O)CCC(=O)NCCOCCOCCNC(=O)CCC(=O)NCCOCCOCCNC(=O)CCC(=O)NCCOCCOCCNC(=O)CCC(=O)NCCOCCOCCNC(=O)C(CCCCNC(=O)C(N)CCCCNC(=O)COc2ccc(-c3nc4c([nH]3)c(=O)n(CCC)c(=O)n4CCC)cc2)NC(C)=O)C(N)=O)cc1)C1CCc2c(O)cccc2C1` (stereo not given): in [9], the outcome was inactive. Besides, the outcome in [4], in experiment [5] and in experiment [6] was Active.

For `CCCn1c(=O)c2[nH]c(-c3ccc(OCC(=O)NCCCCC(N)C(=O)NCCCCC(NC(C)=O)C(=O)NCCOCCOCCNC(=O)CCC(=O)NC(CCCCNC(C)=O)C(N)=O)cc3)nc2n(CCC)c1=O` (stereo not given), in [9], the result was inactive. Also, in experiment [1], the Ki worked out at 246 nM. Also, the outcome in experiment [2] and in experiment [3] was Active.

Take `CCCN(CCc1ccc(NC(=O)CCC(N)C(=O)NCCCCC(NC(=O)C(CCCCNC(C)=O)NC(C)=O)C(N)=O)cc1)C1CCc2c(O)cccc2C1` (stereo not given): the outcome in [4] was Active. Moreover, the figures for the Ki in experiment [7] and in experiment [8] were 9000 nM and 4 nM, respectively.

Regarding `CCCN(CCc1ccc(NC(=O)CCC(N)C(=O)NCCCCC(NC(=O)CCC(=O)NCCOCCOCCNC(=O)CCC(=O)NCCOCCOCCNC(=O)CCC(=O)NCCOCCOCCNC(=O)CCC(=O)NCCOCCOCCNC(=O)C(CCCCNC(C)=O)NC(C)=O)C(N)=O)cc1)C1CCc2c(O)cccc2C1` (stereo not given), in [4], the result was Active.

For the molecule `CCCN(CCc1ccc(NC(=O)CCC(N)C(=O)NCCCCC(NC(=O)CCC(=O)NCCOCCOCCNC(=O)CCC(=O)NCCOCCOCCNC(=O)CCC(=O)NCCOCCOCCNC(=O)CCC(=O)NCCOCCOCCNC(=O)CCC(=O)NCCOCCOCCNC(=O)CCC(=O)NCCOCCOCCNC(=O)CCC(=O)NCCOCCOCCNC(=O)C(CCCCNC(C)=O)NC(C)=O)C(N)=O)cc1)C1CCc2c(O)cccc2C1` (stereo not given), the result in experiment [4] was Active.

With `CCCn1c(=O)c2[nH]c(-c3ccc(OCC(=O)NCCCCC(N)C(=O)NCCCCC(NC(C)=O)C(=O)NCCOCCOCCNC(=O)CCC(=O)NCCOCCOCCNC(=O)CCC(=O)NC(CCCCNC(C)=O)C(N)=O)cc3)nc2n(CCC)c1=O` (stereo not given), the Ki in [1] was determined as 268 nM.

A word on the Ki: it is the equilibrium dissociation constant of an inhibitor or competing ligand from its target.
